Calls of active or inactive are those of the source. The calls are words filed in the database; no cut-off is given here. Where a SMILES comes first, the peptide text is derived from it. The star is where a group is joined. Oleoyl = CCCCCCCC/C=C\CCCCCCCC(=O)*
Experiments:
[1] = test system: C2C12; experiment: Uncoupling activity in mouse C2C12 cells assessed as induction of SLC25-mediated mitochondrial respiration at 50 uM mixed for 2 mins measured after 2 mins post mixing relative to basal oligomycin-treated respiration; assay type: cell-based
Method in brief: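 C2C12 cells seeded 35,000/well, assayed next day in Seahorse XF24 respiration buffer (DMEM, pyruvate, 20 mM glucose) after 1 h CO2-free. Sequential injections: oligomycin 1 μM, compound 50 μM, FCCP 0.2 μM, rotenone 3 μM final; cycles of 2 min mix, 2 min measure. Cycle 6 set to 100%; maximal respiration over cycles 7–15 reported. n=3–6.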

[2] = molecular target: T1, N-fatty-acyl-amino acid synthase/hydrolase PM20D1 (Mus musculus, UniProt Q8C165); experiment: Metabolic stability assessed as recombinant mouse 6xHis/FLAG-tagged PM20D1-mediated hydrolysis by measuring parent compound remaining at 100 nmol after 1 hr by LC-MS method; assay type: ADME; conditions: in the assay text read “at 10 nmol” for “at 100 nmol”
T1 sequence (Q8C165 whole entry): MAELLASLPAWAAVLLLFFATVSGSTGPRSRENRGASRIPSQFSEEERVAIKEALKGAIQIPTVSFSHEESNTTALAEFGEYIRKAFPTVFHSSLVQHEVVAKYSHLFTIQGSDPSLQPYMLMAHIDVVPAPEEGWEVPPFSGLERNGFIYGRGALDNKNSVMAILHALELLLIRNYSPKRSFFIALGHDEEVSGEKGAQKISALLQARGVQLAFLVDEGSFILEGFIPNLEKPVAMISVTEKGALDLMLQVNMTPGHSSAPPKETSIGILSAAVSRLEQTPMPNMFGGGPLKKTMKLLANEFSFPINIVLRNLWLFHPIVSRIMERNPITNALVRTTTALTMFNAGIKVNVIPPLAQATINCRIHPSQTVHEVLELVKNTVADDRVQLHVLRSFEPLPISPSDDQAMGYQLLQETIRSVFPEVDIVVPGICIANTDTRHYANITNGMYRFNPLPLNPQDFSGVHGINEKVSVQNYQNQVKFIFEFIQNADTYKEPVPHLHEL
Method in brief: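 Murine PM20D1–6xHis-Flag expressed transiently in 293T cells, Flag-M2 purified from serum-free conditioned medium. 10 nmol compound in 100 μl PBS (100 μM) with enzyme or PBS, 1 h at 37 °C; quenched in chloroform:methanol with d31-palmitate internal standard; intact substrate and released fatty acid quantified by LC-MS. Means ± SEM, n=3.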

[3] = Half life in mouse liver microsomes at 1 uM after 60 mins in presence of NADPH by LC-MS/MS analysis; assay type: ADME, microsome
Method in brief: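 Test compound at 1 μM with 1 mg/mL mouse liver microsomes in 100 mM KPi pH 7.4, 37C with shaking; started with NADPH (1 mM final), -NADPH controls included. Samples at 0, 5, 10, 20, 40, 60 min quenched in 5X acetonitrile, filtered, LC-MS/MS; data log transformed to half-life.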

[4] = test system: Mus musculus; experiment: Anti-obesity activity against DIO mouse assessed as reduction in body weight gain by measuring net weight change at 10 mg/kg, ip administered daily for 7 consecutive days (reference value: 1.1 +/- 0.1 g); assay type: functional
[5] = test system: Mus musculus; experiment: Anti-obesity activity against DIO mouse assessed as reduction in body weight gain by measuring net weight change at 25 mg/kg, ip administered daily for 7 consecutive days (reference value: 1.1 +/- 0.1 g); assay type: functional
[6] = test system: Mus musculus; experiment: Anti-obesity activity against DIO mouse assessed as reduction in body weight gain by measuring net weight change at 5 mg/kg, ip administered daily for 7 consecutive days (reference value: 1.1 +/- 0.1 g); assay type: functional, organism-based
[7] = test system: Mus musculus; experiment: Anti-obesity activity against ip dosed DIO mouse assessed as reduction in body weight gain administered daily for 7 consecutive days; assay type: functional, organism-based
[8] = test system: Mus musculus; experiment: Anti-obesity activity against DIO mouse assessed as reduction in food intake at 25 mg/kg, ip administered daily for 7 consecutive days; assay type: functional, organism-based
[9] = test system: Mus musculus; experiment: Anti-obesity activity against DIO mouse assessed as blood glucose levels at 25 mg/kg, ip administered daily for 7 consecutive days measured after 2 hrs post last dose (reference value: 204 +/- 7 mg/dl); assay type: functional

| Compound | Emax [1] | other results |
| --- | --- | --- |
| CCCCCCCC/C=C\CCCCCCCC(=O)N1Cc2ccccc2[C@@H]1C(=O)O | 190% | Stability [2]: Stable; half-life at 1 µM [3]: 1.07 h |
| CCCCCCCC/C=C\CCCCCCCC(=O)N1Cc2ccccc2C[C@H]1C(=O)O | 187% | – |
| CCCCCCCC/C=C/CCCCCCCC(=O)N[C@@H](Cc1ccccc1)C(=O)O | 107% | – |
| CCCCCCCC/C=C\CCCCCCCC(=O)N[C@@H](CCC(N)=O)C(=O)O | 164% | – |
| CCCCCCCC/C=C\CCCCCCCCNC(=O)N[C@@H](Cc1ccccc1)C(=O)O | 97% | – |
| CCCCCCCCCCCCCCCCCCCC(=O)N[C@@H](Cc1ccccc1)C(=O)O | 95% | – |
| CCCCCCCCCCC/C=C\CCCCC(=O)N[C@@H](Cc1ccccc1)C(=O)O | 110% | – |
| CCCCCCCC/C=C\CCCCCCCC(=O)N[C@@H](CCC(=O)O)C(=O)O | 106% | – |
| CCCCCCCC/C=C\CCCCCCCC(=O)N[C@@H](CC(C)C)C(=O)O | 178% | half-life at 1 µM [3]: 0.133 h |
| CCCCCCCC/C=C\CCCCCCCC(=O)N[C@@H](Cc1ccc(O)cc1)C(=O)O | 105% | half-life at 1 µM [3]: 0.133 h |
| CC/C=C\C/C=C\C/C=C\C/C=C\C/C=C\CCCC(=O)N[C@@H](Cc1ccccc1)C(=O)O | 259% | – |
| CCCCCCCCCCCCCCCC(=O)N[C@@H](Cc1ccccc1)C(=O)O | 180% | – |
| CCCCCCCC/C=C\CCCCCCCC(=O)NCC(=O)NCC(=O)O (Oleoyl-Gly-Gly-OH) | 206% | – |
| CCCCCCCC/C=C\CCCCCCCC(=O)N[C@@H](Cc1c[nH]c2ccccc12)C(=O)O | 147% | – |
| CCCCCCCC/C=C\CCCCCCCC(=O)N1c2ccccc2C[C@H]1C(=O)O | 146% | – |
| CCCCCCCCCCCCCCCCCCCCCC(=O)N[C@@H](Cc1ccccc1)C(=O)O | 100% | – |
| CCCCCC/C=C\CCCCCCCCCC(=O)N[C@@H](Cc1ccccc1)C(=O)O | 115% | – |
| CCCCC/C=C\C/C=C\CCCCCCCC(=O)N[C@@H](Cc1ccccc1)C(=O)O | 218% | – |

| Compound | Emax [1] | other results |
| --- | --- | --- |
| CCCCCCCC/C=C\CCCCCCCCNC(=O)NCC(=O)O | 104% | – |
| CCCCCCCC/C=C\CCCCCCCC(=O)N[C@H](C(=O)O)[C@@H](C)CC | 167% | half-life at 1 µM [3]: 0.133 h |
| CCCCCCCC/C=C\CCCCCCCC(=O)N[C@H](Cc1ccccc1)C(=O)O | 173% | – |
| CCCCCCCC/C=C\CCCCCCCC(=O)NCCC(=O)O | 185% | – |
| CCCCC/C=C\C/C=C\CCCCCCCC(=O)N1Cc2ccccc2[C@H]1C(=O)O | 185% | Stability [2]: Stable; half-life at 1 µM [3]: 1.07 h |
| CCCCCCCC/C=C\CCCCCCCCCC(=O)N[C@@H](Cc1ccccc1)C(=O)O | 103% | – |
| CCCCCCCC/C=C\CCCCCCCC(=O)N[C@@H](Cc1ccccc1)C(=O)O | 161% | – |
| CCCCCCCC/C=C\CCCCCCCC(=O)N1CCCC[C@H]1C(=O)O | 174% | – |
| CCCCC/C=C\C/C=C\CCCCCCCC(=O)N1Cc2ccccc2[C@@H]1C(=O)O | 190% | Stability [2]: Stable; half-life at 1 µM [3]: 1.07 h; Activity [4]: 0.2 g; Activity [5]: -1.2 g; Activity [6]: inactive; Activity [7]: Dose-dependent effect; Activity [8]: inactive; Activity [9]: 172 mg/dL |
| CCC/C=C\C/C=C\C/C=C\CCCCCCC(=O)N[C@@H](Cc1ccccc1)C(=O)O | 109% | – |
| CCCCCCCC/C=C\CCCCCCCC(=O)NCCc1ccccc1 | 104% | – |
| CCCCCCCCCCCC(=O)N[C@@H](Cc1ccccc1)C(=O)O | 96% | – |
| CCCCCCCC/C=C\CCCCCCCC(=O)N1Cc2ccccc2[C@H]1C(=O)O | 240% | Stability [2]: Stable; half-life at 1 µM [3]: 1.07 h |
| CCCCCCCC/C=C\CCCCCCCC(=O)N1CCC[C@H]1C(=O)O | 182% | – |
| CCCCC/C=C\C/C=C\C/C=C\C/C=C\CCCC(=O)N[C@@H](Cc1ccccc1)C(=O)O | 200% | – |
| CCCCCCCC/C=C\CCCCCCCC(=O)N1CCc2ccccc2C1C(=O)O (stereo not drawn) | 216% | – |
| CCCCCCCCCCCCCCCCCC(=O)N[C@@H](Cc1ccccc1)C(=O)O | 148% | – |
| CC/C=C\C/C=C\C/C=C\C/C=C\C/C=C\C/C=C\CCC(=O)N[C@@H](Cc1ccccc1)C(=O)O | 166% | – |

From ChEMBL document CHEMBL4219135, “Discovery of Hydrolysis-Resistant Isoindoline N-Acyl Amino Acid Analogues that Stimulate Mitochondrial Respiration” (J Med Chem, 2018)
